According to ChEMBL document CHEMBL1125614, “Synthesis of 2-exo- and 2-endo-mecamylamine analogues. Structure-activity relationships for nicotinic antagonism in the central nervous system” (J Med Chem, 1991):

Experiments:
Mus musculus [1] = assay: In vivo nicotinic antagonism relative to (+/-)-exo-mecamylamine measured in mice; type: functional
How it was run: (§1)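 Mice; antagonist or saline sc 10 min before saline or nicotine ditartrate at its ED84 dose. Spontaneous activity counted in photocell cages, % depression vs saline. Tail-flick latency to heat measured 5 min after nicotine, 10-s cutoff, as % MPE. % antagonism per assay; AD50 with 95% confidence limits by Litchfield-Wilcoxon. Potency ratio = compound AD50 / racemic mecamylamine AD50; relative potency averages both assays.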

[2] = Partition coefficient (logP); type: physicochemical; conditions: octanol/water
How it was run: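 Octanol-water partition coefficient, calculated (not measured) from structure by the Rekker fragment procedure.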

Mus musculus [3] = assay: In vivo nicotinic antagonism relative to (+/-)-exo-mecamylamine measured in mice; stimulant; type: functional, organism-based; how it was run: as §1

Structure (SMILES) | Relative potency (Mus musculus [1]) | logP ([2]; read-out: logP) | logP [2] | Relative potency (Mus musculus [3])
CNC1CC2CCC1(C)C2(C)C (racemic) | 8.6 | 3.53 | – | –
CN(C)C1(C)C2CCC(C2)C1(C)C (racemic) [DIMECAMINE] | 1.5 | 3.96 | – | –
CNC1(C)C2CCC(C2)C1(C)C (racemic) [MECAMYLAMINE] | 1 | – | 3.53 | –
CCNC1C2CCC(C2)C1c1ccccc1 (racemic) [FENCAMFAMIN] | – | 4.15 | – | Stimulant
CN(C)C1CC2CCC1(C)C2(C)C (racemic) | 10.5 | 3.96 | – | –
CNC1CC2CCC1C2 (racemic) | >40 | 1.97 | – | –
CNC1(C)C2CCC(C2)C1(C)C (single isomer, unassigned; (-)) [MECAMYLAMINE] | 1.4 | – | – | –
CNC1C2CCC(C2)C1(C)C (racemic) | 1.2 | 3.01 | – | –
CN[C@@H]1C2(C)CCC(C2)C1(C)C (single isomer, unassigned; (-)) | 1.7 | 3.53 | – | –
CN[C@H]1C2(C)CCC(C2)C1(C)C (single isomer, unassigned; (-)) | 6.2 | 3.53 | – | –
CNC1(C)C2CCC(C2)C1(C)C (single isomer, unassigned; (+)) [MECAMYLAMINE] | 3 | – | – | –
CN[C@H]1C2(C)CCC(C2)C1(C)C (single isomer, unassigned; (+)) | 1.9 | – | – | –
CN[C@@H]1C2(C)CCC(C2)C1(C)C (single isomer, unassigned; (+)) | 1.2 | – | – | –
CNC1C2CCC(C2)C1C (racemic) | 18.1 | 2.49 | – | –
